Reference: ChEMBL document CHEMBL4725242, “Discovery of GS-9688 (Selgantolimod) as a Potent and Selective Oral Toll-Like Receptor 8 Agonist for the Treatment of Chronic Hepatitis B” (J Med Chem, 2020)
The source made the active and inactive calls.

Columns and labels:
Toll-like receptor 7 = biological target: T1, Toll-like receptor 7 (Homo sapiens, UniProt Q9NYK1); test: Agonist activity at TLR7 in human cryopreserved PBMC assessed as induction of IFNalpha production measured after 24 hrs
T1 sequence (Q9NYK1 whole entry): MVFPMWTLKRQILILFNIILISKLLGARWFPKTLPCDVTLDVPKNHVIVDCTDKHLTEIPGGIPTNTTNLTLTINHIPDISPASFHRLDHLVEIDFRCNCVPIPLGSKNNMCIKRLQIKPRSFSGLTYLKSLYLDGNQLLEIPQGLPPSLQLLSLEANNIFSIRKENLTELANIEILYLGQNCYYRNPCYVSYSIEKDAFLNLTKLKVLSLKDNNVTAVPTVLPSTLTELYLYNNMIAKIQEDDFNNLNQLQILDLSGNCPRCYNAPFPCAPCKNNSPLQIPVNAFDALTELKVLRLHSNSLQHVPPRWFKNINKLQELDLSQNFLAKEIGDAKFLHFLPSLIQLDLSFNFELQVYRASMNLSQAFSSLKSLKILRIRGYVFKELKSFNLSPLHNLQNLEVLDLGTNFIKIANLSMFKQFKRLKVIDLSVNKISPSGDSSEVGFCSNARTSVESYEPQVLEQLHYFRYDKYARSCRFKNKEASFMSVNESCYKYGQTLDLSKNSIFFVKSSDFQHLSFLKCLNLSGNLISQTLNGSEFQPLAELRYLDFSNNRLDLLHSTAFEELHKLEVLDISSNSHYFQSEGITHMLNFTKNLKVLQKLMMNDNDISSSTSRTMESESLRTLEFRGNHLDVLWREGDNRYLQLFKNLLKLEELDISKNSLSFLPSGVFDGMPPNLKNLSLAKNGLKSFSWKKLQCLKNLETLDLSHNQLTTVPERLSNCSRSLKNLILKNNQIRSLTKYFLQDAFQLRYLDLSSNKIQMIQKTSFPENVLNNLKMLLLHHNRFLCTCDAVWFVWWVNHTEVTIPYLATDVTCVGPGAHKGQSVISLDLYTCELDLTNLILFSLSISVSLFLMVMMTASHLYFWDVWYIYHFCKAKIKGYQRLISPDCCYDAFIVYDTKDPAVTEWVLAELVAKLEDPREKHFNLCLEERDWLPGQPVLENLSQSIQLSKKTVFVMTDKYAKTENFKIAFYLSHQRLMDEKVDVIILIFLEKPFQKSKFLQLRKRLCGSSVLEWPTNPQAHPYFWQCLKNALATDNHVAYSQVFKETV
Method in brief: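 Cryopreserved healthy-donor human PBMC, recovered 2 h at 37°C/5% CO2, then 100k cells/well in RPMI/10% FBS exposed 24 h at 37°C to a 10-point half-log dilution series (0.5% final DMSO). Supernatant IFNα-2a quantified by MSD electrochemiluminescence immunoassay. For the ratio, divided by the IL-12p40 EC50 from the same PBMC screen.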

[1] = Drug metabolism in human hepatocytes assessed as oxidation of lipophilic chain; format: ADME, cell-based, Hepatocyte
[2] = AUC (infinity) in Beagle dog at 0.5 mg/kg, po administered via gavage by HPLC-MS analysis; format: ADME, organism-based, Canis lupus familiaris; set-up: route oral, time infinity, dose 0.5 mg/kg; details: in vivo
Method in brief: (§1)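 Oral dosing in 2% ethanol/40% PEG 300/58% 0.01N HCl: Sprague Dawley rats 5 mg/kg, beagle dogs 0.5 mg/kg, cynomolgus monkeys 3 mg/kg.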

[3] = Cmax in cynomolgus monkey at 3 mg/kg, po administered via gavage by HPLC-MS analysis; format: ADME, organism-based, Macaca fascicularis; set-up: route oral, dose 3 mg/kg; details: in vivo; method in brief: as §1
[4] = biological target: T2, Toll-like receptor 8 (Homo sapiens) (UniProt Q9NR97); test: Agonist activity at human TLR8 expressed in HEK293 cells assessed as increase in NF-kappaB activation incubated for 24 hrs by quanti-blue SEAP reporter gene assay; format: cell-based; details: filed as agonist
T2 sequence (whole entry): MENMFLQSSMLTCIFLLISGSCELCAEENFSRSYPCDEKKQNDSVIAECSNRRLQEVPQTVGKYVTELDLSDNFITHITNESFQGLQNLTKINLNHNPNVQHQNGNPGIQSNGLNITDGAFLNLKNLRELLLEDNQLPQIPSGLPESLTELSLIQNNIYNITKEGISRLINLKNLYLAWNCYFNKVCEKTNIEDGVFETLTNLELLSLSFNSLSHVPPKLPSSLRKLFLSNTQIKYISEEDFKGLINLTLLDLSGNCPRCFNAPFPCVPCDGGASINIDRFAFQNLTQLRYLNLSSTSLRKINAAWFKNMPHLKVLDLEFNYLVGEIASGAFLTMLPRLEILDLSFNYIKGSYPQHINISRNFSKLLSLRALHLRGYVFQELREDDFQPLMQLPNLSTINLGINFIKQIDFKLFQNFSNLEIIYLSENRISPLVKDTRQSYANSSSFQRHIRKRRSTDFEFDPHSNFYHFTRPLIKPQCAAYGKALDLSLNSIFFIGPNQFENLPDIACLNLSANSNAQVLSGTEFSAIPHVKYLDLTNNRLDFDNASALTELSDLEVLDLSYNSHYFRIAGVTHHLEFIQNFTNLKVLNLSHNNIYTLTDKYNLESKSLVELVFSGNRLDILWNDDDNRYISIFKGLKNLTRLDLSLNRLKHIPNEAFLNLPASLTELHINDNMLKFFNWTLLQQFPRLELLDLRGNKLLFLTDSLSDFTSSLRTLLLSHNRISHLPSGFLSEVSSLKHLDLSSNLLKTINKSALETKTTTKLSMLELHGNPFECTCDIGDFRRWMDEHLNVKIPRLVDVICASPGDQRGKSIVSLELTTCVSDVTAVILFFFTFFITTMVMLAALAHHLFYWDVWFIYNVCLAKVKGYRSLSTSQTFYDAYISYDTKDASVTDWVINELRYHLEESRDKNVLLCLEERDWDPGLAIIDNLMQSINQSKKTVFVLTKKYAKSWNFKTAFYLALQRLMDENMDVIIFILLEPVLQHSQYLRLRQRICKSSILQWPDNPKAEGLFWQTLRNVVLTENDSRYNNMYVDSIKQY
Method in brief: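 HEK293 cells stably expressing human TLR8 reporter. Value taken as the minimum effective concentration (MEC), defined as the concentration giving a 3-fold increase in reporter signal above background.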

[5] = biological target: Toll-like receptor 3 (Homo sapiens) (UniProt O15455); test: Agonist activity at human TLR3 expressed in HEK293 cells assessed as increase in NF-kappaB activation up to 10 uM incubated for 18 hrs by quanti-blue SEAP reporter gene assay; format: cell-based; details: dose microM <=10, time […]
Method in brief: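 HEK293 cells stably expressing individual human TLRs or other innate immune receptors, used as reporter gene assays. Minimum effective concentration defined as the level giving a 3-fold rise over background.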

[6] = biological target: T3, C-type lectin domain family 4 member E (Homo sapiens) (UniProt Q9ULY5); test: Agonist activity at human Mincle receptor up to 10 uM; details: dose microM <=10
T3 sequence (whole entry): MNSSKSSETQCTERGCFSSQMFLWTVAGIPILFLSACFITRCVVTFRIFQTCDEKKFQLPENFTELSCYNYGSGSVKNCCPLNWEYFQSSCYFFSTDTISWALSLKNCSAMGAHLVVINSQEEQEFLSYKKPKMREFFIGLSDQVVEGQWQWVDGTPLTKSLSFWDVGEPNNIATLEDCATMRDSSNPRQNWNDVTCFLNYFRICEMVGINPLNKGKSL

Toll-like receptor 3 (Homo sapiens), sequence (O15455 whole entry): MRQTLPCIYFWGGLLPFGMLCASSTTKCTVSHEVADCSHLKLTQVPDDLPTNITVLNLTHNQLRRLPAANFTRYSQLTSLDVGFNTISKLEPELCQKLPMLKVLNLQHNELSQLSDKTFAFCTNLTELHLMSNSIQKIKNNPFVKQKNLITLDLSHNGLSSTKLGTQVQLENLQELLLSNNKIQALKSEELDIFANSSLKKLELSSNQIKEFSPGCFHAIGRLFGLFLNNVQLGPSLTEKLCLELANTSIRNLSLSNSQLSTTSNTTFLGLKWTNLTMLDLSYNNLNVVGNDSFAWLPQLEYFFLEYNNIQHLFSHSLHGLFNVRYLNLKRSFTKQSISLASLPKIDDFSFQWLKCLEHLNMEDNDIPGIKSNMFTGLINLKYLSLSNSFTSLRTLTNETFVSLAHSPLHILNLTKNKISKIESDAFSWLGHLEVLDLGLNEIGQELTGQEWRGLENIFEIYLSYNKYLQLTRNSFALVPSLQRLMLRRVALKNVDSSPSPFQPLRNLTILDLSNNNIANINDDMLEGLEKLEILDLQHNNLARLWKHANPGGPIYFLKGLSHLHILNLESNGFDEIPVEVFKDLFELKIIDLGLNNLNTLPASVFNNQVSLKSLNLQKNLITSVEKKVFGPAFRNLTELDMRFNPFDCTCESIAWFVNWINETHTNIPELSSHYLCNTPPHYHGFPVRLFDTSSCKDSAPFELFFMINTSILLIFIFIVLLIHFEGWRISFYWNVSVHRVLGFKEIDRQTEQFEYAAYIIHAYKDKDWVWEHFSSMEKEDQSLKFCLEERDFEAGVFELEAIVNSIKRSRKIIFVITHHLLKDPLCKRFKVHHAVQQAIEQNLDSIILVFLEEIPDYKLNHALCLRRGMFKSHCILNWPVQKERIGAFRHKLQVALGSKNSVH

EC50 (Toll-like receptor 7): > 50 µM
Drug metabolism [1]: Metabolite_Detected
AUC(0-inf) [2]: 0.0118 µM·h
Cmax [3]: 1.2 nM
MEC [4]: 49 nM
Activity [5]: inactive
Activity [6]: inactive
SMILES: CCCC[C@](C)(CO)Nc1nc(N)nc2cc(F)cnc12 [SELGANTOLIMOD]
